Like-named read-outs stand apart in the source and are kept apart here.
How the values were obtained:
[1] = type: in vivo, human
Summary of the method: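 Routine TDM of trough serum sunitinib and N-desethyl sunitinib in one patient, reported as total concentration (the sum of both); the clinical target trough is 50-100 ng/ml. Sampling: immediately before dasatinib and on days 7, 32, 70 and 84. Sunitinib was given orally at 14 days on/7 days off: 50 mg/day, 37.5 mg/day from day 18, then 50/37.5 mg/day alternately from day 81.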

CYP3A4 = conditions: cited from earlier work
[2] = type: in vivo, human; remark: listed apart in the source
Summary of the method: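 Serum from the patient was taken 8 h after dasatinib dosing, using the residue of samples drawn for sunitinib TDM, and assayed later by LC-MS/MS (LLOQ 0.5 ng/ml). Samples were from days 7, 32 and 84. Oral dasatinib was given at 60 mg/day, then 50 mg/day from day 28, alongside sunitinib; esomeprazole magnesium was a concomitant drug.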

[3] = cited from earlier work
[4] = system: chronic myeloid leukemia (CML); assay: Response of chronic myeloid leukemia to dasatinib in the patient; type: in vivo, human; conditions: day 154 after starting dasatinib; BCR::ABL1^IS≤1%
Summary of the method: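 Patient with chronic-phase CML took oral dasatinib at 60 mg/day from day 1. Cytogenetic response was defined as BCR::ABL1IS≤1% and assessed on day 154.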

[5] = system: metastatic renal cell carcinoma (mRCC); assay: Course of metastatic renal cell carcinoma under sunitinib in the patient; type: in vivo, human; conditions: day 186; led to change from sunitinib to axitinib
[6] = clinical practice, sum of sunitinib and N-desethyl sunitinib; cited from earlier work
Adverse events = type: in vivo, human; conditions: day -30; sunitinib 50 mg/day alone
Summary of the method: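 Single patient with metastatic renal cell carcinoma on oral sunitinib monotherapy, 14 days on/7 days off, before dasatinib started (day 1). Adverse events graded by CTCAE. Hand-foot skin reaction was managed with heparinoid cream and diarrhea with bifidobacterial powder.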

[7] = rats; ketoconazole combined with sunitinib; cited from earlier work
[8] = day 7, sunitinib 50 mg/day with dasatinib 60 mg/day
[9] = day 32, sunitinib 37.5 mg/day with dasatinib 50 mg/day
[10] = day 84, sunitinib 50.0 and 37.5 mg/day alternately with dasatinib 50 mg/day
[11] = immediately before starting dasatinib, sunitinib 50 mg/day alone, 14 days on/7 days off

`CCNCCNC(=O)c1c(C)[nH]c(/C=C2\C(=O)Nc3ccc(F)cc32)c1C` [N-desethyl sunitinib] showed a trough serum concentration [1, 8] of 12.2 ng/mL, a trough serum concentration [1, 9] of 4.7 ng/mL and a trough serum concentration [1, 10] of 7.4 ng/mL. It also gave a trough serum concentration [1, 11] of 13.7 ng/mL.
For `Cc1nc(Nc2ncc(C(=O)Nc3c(C)cccc3Cl)s2)cc(N2CCN(CCO)CC2)n1` [dasatinib], the CYP3A4 inhibition (CYP3A4) is given as “moderate”, the dasatinib serum concentration ([2]; day 7, 8 h after administration, dasatinib 60 mg/day with sunitinib) is given as 1.16 ng/mL and the dasatinib serum concentration ([2]; day 84, 8 h after administration, dasatinib 50 mg/day with sunitinib) is given as 2.75 ng/mL. For the same compound, the concentration at 8 h ([2]; male, human, serum, oral, 50 mg/day) was 3 ng/mL, the solubility [3] was “pH-dependent” and the “response for CML” value [4] was “complete cytogenetic response”. The “effect of dasatinib combination on sunitinib serum concentration” value ([1]; day 7 versus before dasatinib, sunitinib 50 mg/day) was “no change”.
In the case of `CCN(CC)CCNC(=O)c1c(C)[nH]c(/C=C2\C(=O)Nc3ccc(F)cc32)c1C` [sunitinib], the “course of RCC metastases” value [5] is given as “pancreatic and left adrenal metastases were enlarged”, the “target trough concentration as total sunitinib concentration” value [6] is given as 50 to 100 ng/mL and the “diarrhea, CTCAE grade” value (Adverse events) is given as 1. The “hand-foot skin reaction (HFSR), CTCAE grade” value (Adverse events) was 1, the trough serum concentration [1, 8] was 64.9 ng/mL and the trough serum concentration [1, 9] was 28.6 ng/mL. It also gave a trough serum concentration [1, 10] of 38.7 ng/mL and a trough serum concentration [1, 11] of 63.7 ng/mL.
For `CC(=O)N1CCN(c2ccc(OCC3COC(Cn4ccnc4)(c4ccc(Cl)cc4Cl)O3)cc2)CC1` (centres unmarked) [ketoconazole], the “effect of combination on the concentration of sunitinib” value [7] is listed as “significantly increased”.

Source: paper PMC11843194 (Experimental and Therapeutic Medicine, 2025)
